Test results reported in ChEMBL document CHEMBL1154048, “Design, synthesis and pharmacological evaluation of new 1-[3-(4-arylpiperazin-1-yl)-2-hydroxy-propyl]-3,3-diphenylpyrrolidin-2-one derivatives with antiarrhythmic, antihypertensive, and alpha-adrenolytic activity” (Eur J Med Chem, 2009).

Legend:
Rattus norvegicus [1] = test: Hypotensive activity in normotensive Wistar rat assessed as systolic blood pressure at 5 mg/kg, iv after 30 mins (Rvb=140.5 +/- 1.1 mmHg); assay type: functional, Artery
Rattus norvegicus [2] = test: Hypotensive activity in normotensive Wistar rat assessed as diastolic blood pressure at 5 mg/kg, iv after 5 mins (Rvb=125.5 +/- 0.6 mmHg); assay type: functional, Artery
Rattus norvegicus [3] = test: Hypotensive activity in normotensive Wistar rat assessed as diastolic blood pressure at 5 mg/kg, iv after 10 mins (Rvb=125.5 +/- 0.6 mmHg); assay type: functional, Artery
Rattus norvegicus [4] = test: Hypotensive activity in normotensive Wistar rat assessed as diastolic blood pressure at 5 mg/kg, iv after 10 mins (Rvb=127 +/- 8.1 mmHg); assay type: functional, Artery
[5] = Selectivity ratio of Kb for alpha1B adrenoceptor in guinea pig spleen to Kb for Alpha-1D adrenoceptor in Wistar rat thoracic aorta; assay type: tissue-based
Summary of the method: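 Isolated-tissue antagonism assays were run in guinea-pig spleen (α1B) and in endothelium-denuded ~4 mm thoracic aortic rings from male Wistar rats weighing 200–350 g (α1D). Aortic rings sat in Krebs–Henseleit at 37 °C, pH 7.4, gassed with O2/CO2 19:1, at 2 g tension. Two cumulative noradrenaline curves were run 60 min apart, with 30 min antagonist incubation and continuous propranolol. Schild pA2 was taken as pKB, n ≥ 5.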

Rattus norvegicus [6] = test: Hypotensive activity in normotensive Wistar rat assessed as diastolic blood pressure at 5 mg/kg, iv after 20 mins (Rvb=127 +/- 8.1 mmHg); assay type: functional, Artery
Rattus norvegicus [7] = test: Hypotensive activity in normotensive Wistar rat assessed as diastolic blood pressure at 5 mg/kg, iv after 30 mins (Rvb=127 +/- 8.1 mmHg); assay type: functional, Artery
[8] = test system: Alpha-1B adrenergic receptor (Cavia porcellus); test: Antagonist activity at Alpha-1B adrenoceptor in guinea pig spleen assessed as inhibition of noradrenaline-induced contraction after 30 mins
Guinea pig spleen α1B = Guinea pig spleen α1B (Cavia porcellus, UniProt H0WBQ9); test: Antagonist activity at Alpha-1B adrenoceptor in guinea pig spleen assessed as inhibition of noradrenaline-induced contraction after 30 mins; assay type: functional, tissue-based; settings: read-out: pA2 (converted)
Summary of the method: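 Guinea-pig spleen strips equilibrated 100 min with repeated noradrenaline stimulation and washout. Two cumulative noradrenaline concentration–response curves were run 60 min apart, before and after a 30 min antagonist incubation, with propranolol present throughout to block β-adrenoceptors. Contraction was expressed as % of the first-curve maximum. EC50 was fitted by non-linear regression, and Schild analysis of concentration ratios gave pA2. n ≥ 5.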

Rattus norvegicus [9] = test: Hypotensive activity in normotensive Wistar rat assessed as systolic blood pressure at 5 mg/kg, iv after 60 mins (Rvb=142.5 +/- 3.6 mmHg); assay type: functional, Artery
Rattus norvegicus [10] = test: Hypotensive activity in normotensive Wistar rat assessed as systolic blood pressure at 5 mg/kg, iv after 20 mins (Rvb=142.5 +/- 3.6 mmHg); assay type: functional, Artery
Rattus norvegicus [11] = test: Hypotensive activity in normotensive Wistar rat assessed as diastolic blood pressure at 2.5 mg/kg, iv after 10 mins (Rvb=107.2 +/- 7.3 mmHg); assay type: functional, Artery
Rattus norvegicus [12] = test: Hypotensive activity in normotensive Wistar rat assessed as systolic blood pressure at 2.5 mg/kg, iv after 60 mins (Rvb=125.6 +/- 7.6 mmHg); assay type: functional, Artery
Rattus norvegicus [13] = test: Hypotensive activity in normotensive Wistar rat assessed as diastolic blood pressure at 2.5 mg/kg, iv after 30 mins (Rvb=107.2 +/- 7.3 mmHg); assay type: functional, Artery
Rattus norvegicus [14] = test: Hypotensive activity in normotensive Wistar rat assessed as systolic blood pressure at 2.5 mg/kg, iv after 5 mins (Rvb=125.6 +/- 7.6 mmHg); assay type: functional, Artery
Rattus norvegicus [15] = test: Hypotensive activity in normotensive Wistar rat assessed as diastolic blood pressure at 2.5 mg/kg, iv after 60 mins (Rvb=107.2 +/- 7.3 mmHg); assay type: functional, Artery
Rattus norvegicus [16] = test: Hypotensive activity in normotensive Wistar rat assessed as diastolic blood pressure at 5 mg/kg, iv after 5 mins (Rvb=126 +/- 4.6 mmHg); assay type: functional, Artery
Rattus norvegicus [17] = test: Hypotensive activity in normotensive Wistar rat assessed as systolic blood pressure at 5 mg/kg, iv after 30 mins (Rvb=141.3 +/- 6.4 mmHg); assay type: functional, Artery
Rattus norvegicus [18] = test: Hypotensive activity in normotensive Wistar rat assessed as diastolic blood pressure at 5 mg/kg, iv after 30 mins (Rvb=126 +/- 4.6 mmHg); assay type: functional, Artery
Rattus norvegicus [19] = test: Hypotensive activity in normotensive Wistar rat assessed as systolic blood pressure at 5 mg/kg, iv after 20 mins (Rvb=141.3 +/- 6.4 mmHg); assay type: functional, Artery
Rattus norvegicus [20] = test: Hypotensive activity in normotensive Wistar rat assessed as diastolic blood pressure at 5 mg/kg, iv after 60 mins (Rvb=126 +/- 4.6 mmHg); assay type: functional, Artery
Rattus norvegicus [21] = test: Hypotensive activity in normotensive Wistar rat assessed as diastolic blood pressure at 5 mg/kg, iv after 20 mins (Rvb=126 +/- 4.6 mmHg); assay type: functional, Artery
Rattus norvegicus [22] = test: Hypotensive activity in normotensive Wistar rat assessed as systolic blood pressure at 5 mg/kg, iv after 5 mins (Rvb=139 +/- 0.6 mmHg); assay type: functional, Artery
Rattus norvegicus [23] = test: Hypotensive activity in normotensive Wistar rat assessed as diastolic blood pressure at 5 mg/kg, iv after 60 mins (Rvb=120 +/- 1.7 mmHg); assay type: functional, Artery
Rattus norvegicus [24] = test: Hypotensive activity in normotensive Wistar rat assessed as diastolic blood pressure at 5 mg/kg, iv after 30 mins (Rvb=120 +/- 1.7 mmHg); assay type: functional, Artery
Rattus norvegicus [25] = test: Hypotensive activity in normotensive Wistar rat assessed as diastolic blood pressure at 5 mg/kg, iv after 10 mins (Rvb=120 +/- 1.7 mmHg); assay type: functional, Artery
Rattus norvegicus [26] = test: Hypotensive activity in normotensive Wistar rat assessed as systolic blood pressure at 5 mg/kg, iv after 10 mins (Rvb=139 +/- 0.6 mmHg); assay type: functional, Artery
Rattus norvegicus [27] = test: Hypotensive activity in normotensive Wistar rat assessed as diastolic blood pressure at 5 mg/kg, iv after 5 mins (Rvb=120 +/- 1.7 mmHg); assay type: functional, Artery
Rattus norvegicus [28] = test: Hypotensive activity in normotensive Wistar rat assessed as diastolic blood pressure at 5 mg/kg, iv after 20 mins (Rvb=120 +/- 1.7 mmHg); assay type: functional, Artery
Rattus norvegicus [29] = test: Hypotensive activity in normotensive Wistar rat assessed as systolic blood pressure at 5 mg/kg, iv after 30 mins (Rvb=138 +/- 0.9 mmHg); assay type: functional, Artery
Rattus norvegicus [30] = test: Hypotensive activity in normotensive Wistar rat assessed as systolic blood pressure at 5 mg/kg, iv after 10 mins (Rvb=138 +/- 0.9 mmHg); assay type: functional, Artery
Rattus norvegicus [31] = test: Hypotensive activity in normotensive Wistar rat assessed as diastolic blood pressure at 5 mg/kg, iv after 20 mins (Rvb=119 +/- 1.2 mmHg); assay type: functional, Artery
Rattus norvegicus [32] = test: Hypotensive activity in normotensive Wistar rat assessed as diastolic blood pressure at 5 mg/kg, iv after 10 mins (Rvb=119 +/- 1.2 mmHg); assay type: functional, Artery
Rattus norvegicus [33] = test: Hypotensive activity in normotensive Wistar rat assessed as systolic blood pressure at 5 mg/kg, iv after 20 mins (Rvb=138 +/- 0.9 mmHg); assay type: functional, Artery

Compound: Cl.Cl.O=C1N(CC(O)CN2CCN(c3ccccc3)CC2)CCC1(c1ccccc1)c1ccccc1 (centres undefined)
- Activity (Rattus norvegicus [1]): 129 mmHg
- Activity (Rattus norvegicus [2]): 119 mmHg
- Activity (Rattus norvegicus [3]): 118.6 mmHg

Compound: CCOc1ccccc1N1CCN(CC(O)CN2CCC(c3ccccc3)(c3ccccc3)C2=O)CC1.Cl.Cl (centres undefined)
- Activity (Rattus norvegicus [4]): 105 mmHg
- Ratio [5]: 5.2
- Activity (Rattus norvegicus [6]): 98 mmHg
- Activity (Rattus norvegicus [7]): 96 mmHg
- Activity [8]: Dose-dependent effect
- Kb (Guinea pig spleen α1B): 281 nM
- Activity (Rattus norvegicus [9]): 114 mmHg
- Activity (Rattus norvegicus [10]): 111 mmHg

Compound: COc1ccc(N2CCN(CC(O)CN3CCC(c4ccccc4)(c4ccccc4)C3=O)CC2)cc1.Cl.Cl (centres undefined)
- Activity (Rattus norvegicus [11]): 96.4 mmHg
- Activity (Rattus norvegicus [12]): 105.8 mmHg
- Activity (Rattus norvegicus [13]): 88.2 mmHg
- Activity (Rattus norvegicus [14]): 126.6 mmHg
- Activity (Rattus norvegicus [15]): 88.2 mmHg

Compound: Cc1ccccc1N1CCN(CC(O)CN2CCC(c3ccccc3)(c3ccccc3)C2=O)CC1.Cl.Cl (centres undefined)
- Activity (Rattus norvegicus [16]): 116.7 mmHg
- Activity (Rattus norvegicus [17]): 133 mmHg
- Activity (Rattus norvegicus [18]): 117.7 mmHg
- Activity (Rattus norvegicus [19]): 136.3 mmHg
- Activity (Rattus norvegicus [20]): 99 mmHg
- Activity (Rattus norvegicus [21]): 119.7 mmHg

Compound: COc1ccccc1N1CCN(CC(O)CN2CCC(c3ccccc3)(c3ccccc3)C2=O)CC1.Cl.Cl (centres undefined)
- Activity (Rattus norvegicus [22]): 125 mmHg
- Activity (Rattus norvegicus [23]): 98 mmHg
- Activity (Rattus norvegicus [24]): 102.5 mmHg
- Activity (Rattus norvegicus [25]): 107.5 mmHg
- Activity (Rattus norvegicus [26]): 122 mmHg
- Activity (Rattus norvegicus [27]): 109 mmHg
- Activity (Rattus norvegicus [28]): 104 mmHg

Compound: Cl.Cl.O=C1N(CC(O)CN2CCN(c3ccccc3C(F)(F)F)CC2)CCC1(c1ccccc1)c1ccccc1 (centres undefined)
- Activity (Rattus norvegicus [29]): 116 mmHg
- Activity (Rattus norvegicus [30]): 122 mmHg
- Activity (Rattus norvegicus [31]): 104 mmHg
- Activity (Rattus norvegicus [32]): 106.5 mmHg
- Activity (Rattus norvegicus [33]): 119 mmHg
